The source of these data is ChEMBL document CHEMBL4270574, “Methotrexate prodrugs sensitive to reactive oxygen species for the improved treatment of rheumatoid arthritis” (Eur J Med Chem, 2018).

Converted amounts (≈) assume the structure as drawn. The source made the active and inactive calls. No cut-off for these calls is given here.

The nature of data set [1]: Prodrug activation in 20% DMSO/PBS assessed as 5 mM H2O2-mediated methotrexate formation by measuring prodrug half life at 100 uM at 37 degC, pH 7.4 by RP-UPLC-MS analysis. It counts as physicochemical. The settings on record: buffer, pH 7.4, 100 µM. In a few lines: (§1)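 Prodrug at 100 µM in 20% DMSO/PBS (pH 7.4) with diclofenac internal standard was incubated at 37 °C with shaking, with H2O2 at 0.25–10 mM or PBS only (stability control). Samples were taken from 5 min to 24 h. Percent remaining compound and MTX formation were read by RP-UPLC at 306 nm. Runs were in triplicate and t1/2 is given ± SD.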

Data set [2] is described as follows: Thermodynamic solubility in pH 7.4 PBS buffer at 2 mg sonicated for 10 mins followed by incubation at 20 degC for 15 hrs by RP-UPLC-MS analysis. The settings on record: read-out: Therm_solubility. It counts as physicochemical. In outline:
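Solid (2 mg) in 1 mL PBS (pH 7.4) was sonicated, shaken for 15 h at 20 °C and centrifuged. The supernatant was diluted 1:5 in DMF and quantified by RP-UPLC-MS against a 25–125 µg/mL calibration curve. Results are at least three measurements ± SD.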

A short description of data set [3]: Half life in human plasma at 37 degC at pH 7.4 by RP-UPLC-MS analysis. It counts as ADME, cell-free. In outline: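 Reconstituted freeze-dried human plasma was diluted 1:1 with PBS (pH 7.4) and preincubated for 10 min at 37 °C. Compound was added from a 1 mg/mL DMSO stock and incubated at 37 °C. Samples at 0, 0.5, 1, 2, 4 and 8 h were quenched in ice-cold MeCN, centrifuged, and the supernatant analyzed by RP-UPLC-MS. t1/2 is from triplicates ± SD.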

The subject of data set [4] is Mus musculus. Put plainly: Anti-arthritic activity in DBA/1J mouse model of collagen-induced arthritis inflammation assessed as reduction in fore limb swelling at 8.3 mg/kg, ip administered daily for 14 days starting from day 27 post disease onset and measured 3 times per week from day 18 to 40 […]. It is filed as functional, organism-based. In a few lines:
(§2)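 Male DBA/1J mice (8–9 weeks) were immunized intradermally near the tail base with 100 µg chicken type II collagen in CFA on day -1, with a 50 µg boost on day 21. From day 27 they received daily i.p. dosing in 2% DMSO/PBS for 14 days (n = 8/group). Blinded scoring ran three times weekly, day 18–40, at 0–15 per limb (maximum 60). Mice scoring above 45 were removed. Results are mean ± SEM, tested by one-tailed Mann–Whitney.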

The nature of data set [5]: Prodrug activation in 20% DMSO/PBS assessed as 0.5 mM H2O2-mediated methotrexate formation by measuring prodrug half life at 100 uM at 37 degC, pH 7.4 by RP-UPLC-MS analysis. It counts as physicochemical. The settings on record: buffer, pH 7.4, 100 µM. In a few lines: as §1
A short description of data set [6]: Chemical stability in pH 7.4 PBS buffer after 24 hrs by RP-UPLC-MS analysis. It counts as physicochemical. The settings on record: pH 7.4, 24 h. In a few lines:
as §1

A short description of data set [7]: Half life in 20% DMSO/PBS at 100 uM at 37 degC at pH 7.4 by RP-UPLC-MS analysis. It is filed as physicochemical. In outline:
as §1

Data set [8] relates to Mus musculus. As to the kind of experiment: Toxicity in DBA/1J mouse model of collagen-induced arthritis inflammation assessed as reduction in body weight at 8.3 mg/kg, ip administered daily for 14 days starting from day 27 post disease onset. It counts as organism-based. The settings on record: in vivo, 336 h.
The nature of data set [9]: Apparent intrinsic clearance in human liver microsomes at 37 degC at pH 7.4 by RP-UPLC-MS analysis. It counts as ADME, microsome. The settings on record: read-out: CLH(app). In outline: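 Pooled human liver microsomes in PBS were preincubated for 10 min at 37 °C. Compound was added from a 10 mM DMSO stock, then NADPH from a 30 mM stock, with a no-NADPH control. Aliquots taken at 0–40 min were quenched in ice-cold MeCN, centrifuged and analyzed by UPLC-MS. CL'int was derived from the in vitro t1/2 scaled by 45 mg microsomes/g liver and 20 g liver/kg body weight.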

Data set [10] deals with Mus musculus. Put plainly: Anti-arthritic activity in DBA/1J mouse model of collagen-induced arthritis inflammation assessed as reduction in fore limb swelling at 7 mg/kg, ip administered daily for 14 days starting from day 27 post disease onset and measured 3 times per week from day 18 to 40 […]. It is filed as functional, organism-based. In a few lines:
as §2

The test system of data set [11] is Mus musculus. Put plainly: Toxicity in DBA/1J mouse model of collagen-induced arthritis inflammation assessed as reduction in body weight at 7 mg/kg, ip administered daily for 14 days starting from day 27 post disease onset. It is filed as organism-based. The settings on record: in vivo, 336 h.
Data set [12] is described as follows: Chemical stability in 20% DMSO/PBS at 100 uM at 37 degC after 60 mins in absence of H2O2 by RP-UPLC-MS analysis. It counts as physicochemical. The settings on record: buffer, 1 h. In a few lines: as §1
Data set [13] can be described thus: Chemical stability in 20% DMSO/PBS at 100 uM at 37 degC after 60 mins in presence of 10 mM H2O2 by RP-UPLC-MS analysis. It is filed as physicochemical. The settings on record: buffer, 1 h. In a few lines:
as §1

Data set [14] can be described thus: Chemical stability in pH 7.4 PBS buffer by RP-UPLC-MS analysis. It counts as physicochemical. In a few lines: as §1

With `CN(Cc1cnc2nc(N)nc(N)c2n1)c1ccc(C(=O)N[C@@H](CCC(=O)N2CCSC2=O)C(=O)O)cc1`, the t1/2 stood at 1.7 h in data set [1] and 16.5 h in data set [5]. For the same compound, in data set [2], the solubility thermodynamic at 15 h was 400 µg/mL (≈ 741 µM). In addition, the half-life in data set [3] is 7 h. Moreover, the outcome in [4] was Active. For the same compound, the Stability entry in data set [6] was “Stable”. In addition, the half-life at 100 µM in data set [7] was 116 h. In data set [8], the Activity result is on record as “Non-Toxic”. For the same compound, the CLint scaled in [9] was 1.4 mL/min/kg.
Regarding `CN(Cc1cnc2nc(N)nc(N)c2n1)c1ccc(C(=O)N[C@@H](CCC(=O)O)C(=O)O)cc1` [METHOTREXATE], the outcome in [10] was Active. The Activity result in data set [11] was “Toxic”. Also, the Stability result in [12] and in [13] was “Stable” in each case.
Consider `CN(Cc1cnc2nc(N)nc(N)c2n1)c1ccc(C(=O)N[C@@H](CCC(=O)O)C(=O)N2CCSC2=O)cc1`, for which the Stability result in [14] is recorded as “Unstable”.
